One compound from ChEMBL document CHEMBL2177069, “Novel peptidomimetic compounds containing redox active chalcogens and quinones as potential anticancer agents” (Eur J Med Chem, 2012) can be followed below.

Activity calls are given as the source filed them. The calls are words filed in the database; no cut-off is given here.

The test system of the first data set is Saccharomyces cerevisiae. Nature of the data set: Growth inhibition of SOD2-deficient Saccharomyces cerevisiae YHR008C mutant at 20 ug/disc 24 to 48 hrs by agar diffusion assay. The data set is classed as functional. Conditions: read-out: DIZ. In outline:
(§1)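 S. cerevisiae deletion mutants or wild type grown on YPD, seeded into liquid agar medium at an optical density of 0.1. 6 mm paper discs soaked with methanolic compound solution were placed on the plates and incubated at 30 °C. Growth was checked after 1 and 2 days, and the inhibition zone diameter was recorded in mm.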
On to `CC1=C(SCCC(=O)OC(CC[Se]c2ccccc2)C(=O)NCCCCCC(=O)OCc2ccccc2)C(=O)c2ccccc2C1=O` (centres undefined), for which the zone of inhibition at 20 µg/disc was 12 mm.

Another data set concerns HUVEC. Put plainly: Induction of oxidative stress in human HUVEC cells assessed as increase in hydrogen peroxide free radical production after 1 hr by DCF-based fluorescence spectrophotometric analysis. The data set is classed as cell-based.
Conditions: not given
In outline:
(§2)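 Cells were seeded at 10^5 per well and given graded compound concentrations for 1 h. They were then loaded with DHE or DCF probe for 30 min in the dark. Fluorescence was read immediately: DHE ex 540/em 600 nm; DCF ex 485/em 528 nm. Results were expressed as arbitrary units per 10^5 cells.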
For the compound `CC1=C(SCCC(=O)OC(CC[Se]c2ccccc2)C(=O)NCCCCCC(=O)OCc2ccccc2)C(=O)c2ccccc2C1=O` (centres undefined), the Activity entry is listed as “Non-toxic”.

Another data set deals with Saccharomyces cerevisiae. Nature of the data set: Growth inhibition of GSH2-deficient Saccharomyces cerevisiae YOL049W mutant at 20 ug/disc after 24 to 48 hrs by agar diffusion assay. The class given is functional. Conditions: read-out: DIZ. The method in brief:
as §1
`CC1=C(SCCC(=O)OC(CC[Se]c2ccccc2)C(=O)NCCCCCC(=O)OCc2ccccc2)C(=O)c2ccccc2C1=O` (centres undefined): the zone of inhibition at 20 µg/disc is 0 mm.

The next data set relates to Saccharomyces cerevisiae. Put plainly: Growth inhibition of WSC4-deficient Saccharomyces cerevisiae YHL028W mutant at 20 ug/disc 24 to 48 hrs by agar diffusion assay. The class given is functional. The conditions noted are these: read-out: DIZ. In outline:
as §1
As to `CC1=C(SCCC(=O)OC(CC[Se]c2ccccc2)C(=O)NCCCCCC(=O)OCc2ccccc2)C(=O)c2ccccc2C1=O` (centres undefined), the zone of inhibition at 20 µg/disc came to 11 mm.

The subject of another data set is MCF7. Nature of the data set: Cytotoxicity against human MCF7 cells after 24 hrs by MTT assay. Conditions: MCF7, 24 h. The class given is functional, cell-based. In outline: (§3)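 MTT assay. Cells were seeded at 50,000 cells/mL in medium with 10% fetal calf serum and grown for two days at 37 °C, 10% CO2. Serial dilutions of compound were then added for 24 h. MTT was added (final 0.5 mg/mL) for 2 h, and the formazan was pelleted, washed, dissolved in isopropanol with 0.4% HCl and read at 590 nm. IC50 is the concentration giving 50% of untreated-control absorbance, taken from dose-response curves; mean of two parallel experiments.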
`CC1=C(SCCC(=O)OC(CC[Se]c2ccccc2)C(=O)NCCCCCC(=O)OCc2ccccc2)C(=O)c2ccccc2C1=O` (centres undefined): the IC50 is 19 µM.

Another data set has as its system Saccharomyces cerevisiae. Nature of the data set: Growth inhibition of POS5-deficient Saccharomyces cerevisiae YPL188W mutant at 20 ug/disc after 24 to 48 hrs by agar diffusion assay. The data set is classed as functional. The conditions noted are these: read-out: DIZ. The method in brief:
as §1
On to `CC1=C(SCCC(=O)OC(CC[Se]c2ccccc2)C(=O)NCCCCCC(=O)OCc2ccccc2)C(=O)c2ccccc2C1=O` (centres undefined), for which the zone of inhibition at 20 µg/disc turned out to be 0 mm.

The next data set deals with A-431. Put plainly: Cytotoxicity against human A431 cells after 24 hrs by MTT assay. The data set is classed as functional, cell-based. Conditions: A-431, 24 h. The method in brief:
as §3
For the compound `CC1=C(SCCC(=O)OC(CC[Se]c2ccccc2)C(=O)NCCCCCC(=O)OCc2ccccc2)C(=O)c2ccccc2C1=O` (centres undefined), the IC50 is above 100 µM.

The next data set deals with Saccharomyces cerevisiae. Nature of the data set: Growth inhibition of COX17-deficient Saccharomyces cerevisiae YLL009C mutant at 20 ug/disc after 24 to 48 hrs by agar diffusion assay. The class given is functional. The conditions noted are these: read-out: DIZ. The method in brief: as §1
As for `CC1=C(SCCC(=O)OC(CC[Se]c2ccccc2)C(=O)NCCCCCC(=O)OCc2ccccc2)C(=O)c2ccccc2C1=O` (centres undefined), the zone of inhibition at 20 µg/disc amounted to 0 mm.

Another data set concerns Saccharomyces cerevisiae. Nature of the data set: Growth inhibition of RCK1-deficient Saccharomyces cerevisiae YGL158W mutant at 20 ug/disc after 24 to 48 hrs by agar diffusion assay. The data set is classed as functional. Conditions: read-out: DIZ. In outline:
as §1
`CC1=C(SCCC(=O)OC(CC[Se]c2ccccc2)C(=O)NCCCCCC(=O)OCc2ccccc2)C(=O)c2ccccc2C1=O` (centres undefined): the zone of inhibition at 20 µg/disc stood at 0 mm.

The subject of the next data set is Saccharomyces cerevisiae. Put plainly: Growth inhibition of GTT2-deficient Saccharomyces cerevisiae YLL060C mutant at 20 ug/disc after 24 to 48 hrs by agar diffusion assay. The data set is classed as functional. The conditions noted are these: read-out: DIZ. The method in brief: as §1
Take `CC1=C(SCCC(=O)OC(CC[Se]c2ccccc2)C(=O)NCCCCCC(=O)OCc2ccccc2)C(=O)c2ccccc2C1=O` (centres undefined): the zone of inhibition at 20 µg/disc amounted to 17 mm.

Another data set concerns HUVEC. Nature of the data set: Induction of oxidative stress in human HUVEC cells assessed as increase in superoxide free radical production after 1 hr by DHE-based by fluorescence spectrophotometric analysis. The class given is cell-based.
Conditions: not given
In outline:
as §2
For `CC1=C(SCCC(=O)OC(CC[Se]c2ccccc2)C(=O)NCCCCCC(=O)OCc2ccccc2)C(=O)c2ccccc2C1=O` (centres undefined), the Activity entry was “Non-toxic”.

The subject of a further data set is Saccharomyces cerevisiae. Put plainly: Growth inhibition of UFD2-deficient Saccharomyces cerevisiae YDL190C mutant at 20 ug/disc after 24 to 48 hrs by agar diffusion assay. The class given is functional. Conditions: read-out: DIZ. The method in brief:
as §1
On to `CC1=C(SCCC(=O)OC(CC[Se]c2ccccc2)C(=O)NCCCCCC(=O)OCc2ccccc2)C(=O)c2ccccc2C1=O` (centres undefined), for which the zone of inhibition at 20 µg/disc was found to be 0 mm.

A further data set deals with A-431. Nature of the data set: Induction of oxidative stress in human A431 cells assessed as increase in hydrogen peroxide free radical production after 1 hr by DCF-based fluorescence spectrophotometric analysis. The data set is classed as functional, cell-based.
Conditions: not given
In outline:
as §2
As to `CC1=C(SCCC(=O)OC(CC[Se]c2ccccc2)C(=O)NCCCCCC(=O)OCc2ccccc2)C(=O)c2ccccc2C1=O` (centres undefined), the result was Active.

System in another data set: not listed separately
Put plainly: Cytotoxicity against human PHF cells after 24 hrs by MTT assay. The class given is cell-based.
Conditions: not given
In outline:
as §3
For the compound `CC1=C(SCCC(=O)OC(CC[Se]c2ccccc2)C(=O)NCCCCCC(=O)OCc2ccccc2)C(=O)c2ccccc2C1=O` (centres undefined), the half-inhibitory concentration (IC50) was determined as 21 µM. That is a double-digit micromolar value.

In a further data set the test system is Saccharomyces cerevisiae. Put plainly: Growth inhibition of wild type Saccharomyces cerevisiae BY4741 at 20 ug/disc after 24 to 48 hrs by agar diffusion assay. Conditions: read-out: DIZ. The data set is classed as functional. The method in brief:
as §1
`CC1=C(SCCC(=O)OC(CC[Se]c2ccccc2)C(=O)NCCCCCC(=O)OCc2ccccc2)C(=O)c2ccccc2C1=O` (centres undefined): the zone of inhibition at 20 µg/disc is 0 mm.

A further data set deals with A498. Nature of the data set: Cytotoxicity against human A498 cells after 24 hrs by MTT assay. The data set is classed as functional, cell-based. Conditions: A498, 24 h. In outline:
as §3
For `CC1=C(SCCC(=O)OC(CC[Se]c2ccccc2)C(=O)NCCCCCC(=O)OCc2ccccc2)C(=O)c2ccccc2C1=O` (centres undefined), the 50% inhibitory concentration (IC50) was above 100 µM.

The subject of another data set is HUVEC. Put plainly: Cytotoxicity against human HUVEC cells after 24 hrs by MTT assay. The class given is cell-based.
Conditions: not given
The method in brief: as §3
`CC1=C(SCCC(=O)OC(CC[Se]c2ccccc2)C(=O)NCCCCCC(=O)OCc2ccccc2)C(=O)c2ccccc2C1=O` (centres undefined) had an IC50 of 17 µM.

The test system of a further data set is Saccharomyces cerevisiae. Nature of the data set: Growth inhibition of SOD1-deficient Saccharomyces cerevisiae YJR104C mutant at 20 ug/disc after 24 to 48 hrs by agar diffusion assay. The data set is classed as functional. The conditions noted are these: read-out: DIZ. In outline: as §1
For `CC1=C(SCCC(=O)OC(CC[Se]c2ccccc2)C(=O)NCCCCCC(=O)OCc2ccccc2)C(=O)c2ccccc2C1=O` (centres undefined), the zone of inhibition at 20 µg/disc was 13 mm.

A further data set deals with Saccharomyces cerevisiae. Nature of the data set: Growth inhibition of PST2-deficient Saccharomyces cerevisiae YDR032C mutant at 20 ug/disc 24 to 48 hrs by agar diffusion assay. The conditions noted are these: read-out: DIZ. The class given is functional. In outline: as §1
For the compound `CC1=C(SCCC(=O)OC(CC[Se]c2ccccc2)C(=O)NCCCCCC(=O)OCc2ccccc2)C(=O)c2ccccc2C1=O` (centres undefined), the zone of inhibition at 20 µg/disc amounted to 11 mm.
